NTR1 agonist: agonists of human NTR1, primary screen, imaging, U2OS cells, beta-arrestin-GFP, high content; NTR1-U2OS beta-arrestin-GFP spot imaging, agonist mode; 0.17% of 330,000 active; activation, % at 20 µM;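 active means activation at or above 40% of the spot to cytoplasm intensity ratio, with at least 20 cells analyzed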
PREPL inh: PREPL enzyme inhibitors, primary screen, biochemical, fluorescence polarization; AID 2751, 2010; recombinant PREPL, fluorescence polarization activity-based probe; 0.68% of 320,000 active; inhibition, % at 5.96 µM; in the data active means inhibition above about 43%
MC4R antagonist: MC4R antagonists of cAMP signaling, primary screen, cell-based, TR-FRET, antagonist arm of biased-ligand search | Melanocortin receptor 4 (Homo sapiens), P32245 | MC4R-expressing cells, MTII-stimulated cAMP, LANCE TR-FRET | inhibition, % at 6.5 µM | 0.48% of 360,000 active;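 active means inhibition above its plate's cutoff, the mean of tested wells on that plate plus 3 SD, cut at about 29% in these data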
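Material – human MC4R-expressing U2OS cells · Repeats – no replicates · Detection – TR-FRET with Eu-cAMP and labeled anti-cAMP, 671 nm · Times – compound 30 min, challenge 1 h, detection 1 h · Compound – single nominal compound dose of 6.5 µM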
MC4R barr agon: MC4R agonists recruiting beta-arrestin, primary screen, cell-based, luminescence, agonist arm of biased-ligand search. Melanocortin receptor 4 (Homo sapiens), P32245. U2OS MC4R beta-arrestin complementation; percent of melanotan II response, DMSO zero. activation, % at 8.9 µM. 0.98% of 360,000 active. AID 540308, 2011;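 active means activation above a per-plate cutoff, the mean activation of sample wells on that plate plus 3 SD, cut at about 8% in these data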
Hep lipid drop: inhibitors of hepatocyte lipid droplet formation, primary screen, imaging, high-throughput imaging, BODIPY stain. AML12 mouse hepatocytes, oleate lipid droplets. inhibition, % at 6.5 µM. 0.4% of 240,000 active. AID 1656, 2009;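 active means lipid droplet intensity inhibited by at least 50%, with more than 500 cells counted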
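Technique: fluorescence imaging, 20x objective, two fields per well / Assay system: AML12 hepatocytes (mouse) / Measure: % inhibition of lipid droplet signal / Doses: 6.5 µM single-point dosing / Incubation: overnight exposure / Reagent: 100 µM oleic acid challenge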
HTR2A ag: mouse Htr2a agonists via beta-arrestin recruitment, primary screen, cell-based, luminescence; CHO-K1 mHTR2A beta-arrestin complementation; percent of 30 µM serotonin response; activation, % at 7.6 µM; 0.66% of 360,000 active; AID 624169, 2012;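 active means activation above a run cutoff, the mean activation of all tested compounds plus 3 SD, cut at about 14% in these data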
Target sequence (P35363 whole entry, looked up): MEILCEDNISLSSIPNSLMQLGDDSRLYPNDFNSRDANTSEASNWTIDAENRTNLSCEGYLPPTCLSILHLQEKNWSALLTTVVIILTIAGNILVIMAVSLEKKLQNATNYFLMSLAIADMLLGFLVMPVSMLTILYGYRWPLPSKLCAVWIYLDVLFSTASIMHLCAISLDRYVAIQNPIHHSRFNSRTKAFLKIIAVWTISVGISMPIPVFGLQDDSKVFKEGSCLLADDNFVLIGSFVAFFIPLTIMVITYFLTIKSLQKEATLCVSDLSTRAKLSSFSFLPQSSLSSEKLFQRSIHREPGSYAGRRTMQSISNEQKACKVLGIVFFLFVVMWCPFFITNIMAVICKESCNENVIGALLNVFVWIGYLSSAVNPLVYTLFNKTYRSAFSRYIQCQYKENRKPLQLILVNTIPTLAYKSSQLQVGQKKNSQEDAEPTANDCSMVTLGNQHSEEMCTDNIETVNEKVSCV
OPRM1 ag: OPRM1 agonists via beta-arrestin recruitment, confirmation, counter-screen for mouse HTR2A agonist project, cell-based, luminescence, single concentration; U2OS OPRM1 beta-arrestin PathHunter; DMSO 0%, DAMGO 9.3 µM 100%; shares compounds with HTR2A ag; 5.3% of 2,300 active; activation, % at 9.3 µM;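 active means mean activation above the mean of DMSO-only wells plus 3 SD, cut at about 0.5% in these data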
m5-HT2A ag conf: mouse HTR2A agonists, beta-arrestin recruitment, confirmation, cell-based, luminescence, CHO-K1 PathHunter, triplicate. shares compounds with HTR2A ag. activation, % at 7.6 µM. 19% of 2,300 active. AID 624381, 2012. DMSO 0%, 30 µM serotonin 100%;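 active means mean activation across triplicates above the hit threshold derived in the original primary screen, cut at about 15% in these data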
A number is an active result. Compounds with a hit are over-represented: about 2.7% of the library has one in this group of screens.

`COC(=O)Nc1ncc(CN2CCc3ccccc3C2)s1` gave NTR1 agonist inactive, PREPL inh inactive, MC4R antagonist inactive, MC4R barr agon inactive, Hep lipid drop inactive and HTR2A ag inactive.
For Cc1ccccc1OCC(=O)Nc1cccc(S(=O)(=O)NC2=NCCC2)c1 the results were NTR1 agonist inactive, PREPL inh inactive, MC4R antagonist inactive, MC4R barr agon inactive, HTR2A ag 16, OPRM1 ag inactive and m5-HT2A ag conf inactive.
For CC(C)NC(=O)Nc1ccc2c(c1)CC(=O)N([C@@H](C)CO)C[C@H](C)[C@@H](CN(C)C(=O)NC1CCCCC1)O2 the results were NTR1 agonist inactive, PREPL inh inactive, MC4R antagonist inactive, MC4R barr agon inactive and HTR2A ag inactive.
`COc1ccccc1Nc1nnc(SCC(=O)N2CC(=O)Nc3ccccc32)s1` gave NTR1 agonist inactive, PREPL inh inactive, MC4R antagonist inactive, MC4R barr agon inactive, Hep lipid drop inactive, HTR2A ag 18, OPRM1 ag inactive and m5-HT2A ag conf inactive.
`O=C(NCC(=O)N(c1cccnc1)C(C(=O)NCc1ccco1)c1ccccc1)c1ccco1` (stereo unspecified) gave NTR1 agonist inactive, PREPL inh inactive, MC4R antagonist inactive, MC4R barr agon inactive, HTR2A ag 14.9, OPRM1 ag inactive and m5-HT2A ag conf inactive.
Cc1cc(OC(C)C(=O)NCc2ccccn2)c2c(C)cc(=O)oc2c1 (stereo unspecified) was read as NTR1 agonist inactive, PREPL inh inactive, MC4R antagonist inactive, MC4R barr agon inactive, Hep lipid drop inactive and HTR2A ag inactive.
Cc1cc(N/N=C/c2ccc(N(C)C)cc2)c2ccccc2n1 was read as NTR1 agonist inactive, PREPL inh inactive, MC4R antagonist inactive, MC4R barr agon inactive, Hep lipid drop inactive and HTR2A ag inactive.
`Brc1ccccc1-c1nnc(SCc2nc3ccccc3s2)o1` gave NTR1 agonist inactive, PREPL inh inactive, MC4R antagonist inactive, MC4R barr agon inactive, Hep lipid drop inactive, HTR2A ag 15.5, OPRM1 ag inactive and m5-HT2A ag conf inactive.
COc1ccc(-c2nc(-c3ccccc3OC)no2)cc1OC was read as NTR1 agonist inactive, PREPL inh inactive, MC4R antagonist inactive, MC4R barr agon inactive and HTR2A ag inactive.
Screening COc1ccc(OCC(=O)Nc2cccc(S(=O)(=O)N(C)c3ccccc3)c2)c([N+](=O)[O-])c1 returned NTR1 agonist inactive, PREPL inh inactive, MC4R antagonist inactive, MC4R barr agon inactive and HTR2A ag inactive.
O=C(NCCCN1CCN(c2ccccc2F)CC1)C1CC(=O)N(C2CCCC2)C1 (stereo unspecified) was read as NTR1 agonist inactive, PREPL inh inactive, MC4R antagonist inactive, MC4R barr agon inactive, HTR2A ag 17, OPRM1 ag inactive and m5-HT2A ag conf 39.
`CCN1C(N(C)CCc2cccs2)=N[C@@H](c2ccccc2)C(C(=O)OC)=C1C` gave NTR1 agonist inactive, PREPL inh inactive, MC4R antagonist inactive, MC4R barr agon inactive, Hep lipid drop inactive and HTR2A ag inactive.
`Cc1ccc(S(=O)(=O)N2CCN(CCOc3cccc(C)c3)CC2)cc1` gave NTR1 agonist inactive, PREPL inh inactive, MC4R antagonist inactive, MC4R barr agon inactive and HTR2A ag inactive.
Screening COc1ccccc1CN1CCN(C(=O)c2ccco2)CC1 returned NTR1 agonist inactive, PREPL inh inactive, MC4R antagonist inactive, MC4R barr agon inactive, Hep lipid drop inactive, HTR2A ag 30, OPRM1 ag inactive and m5-HT2A ag conf 92.
`CCc1ccccc1NC(=O)CC1CS(=O)(=O)CC1CC(=O)Nc1ccccc1CC` (stereo unspecified) gave NTR1 agonist inactive, PREPL inh inactive, MC4R antagonist inactive, MC4R barr agon inactive, Hep lipid drop inactive and HTR2A ag inactive.
For Cc1ccccc1-c1ccc(/C=C2/SC(N3CCOCC3)=NC2=O)o1 the results were NTR1 agonist inactive, PREPL inh inactive, MC4R antagonist inactive, MC4R barr agon inactive, Hep lipid drop inactive, HTR2A ag 21.2, OPRM1 ag inactive and m5-HT2A ag conf 89.3.
For CCC(C)(C)NC(=O)CN(C(=O)C(=O)Nc1ccc2c(c1)OCCO2)N1CCOCC1 the results were NTR1 agonist inactive, PREPL inh inactive, MC4R antagonist inactive, MC4R barr agon inactive, Hep lipid drop inactive, HTR2A ag 16, OPRM1 ag inactive and m5-HT2A ag conf inactive.
For CCOC(=O)CNS(=O)(=O)c1cc(-c2nnc(Nc3ccc4c(c3)OCO4)c3ccccc23)ccc1C the results were NTR1 agonist inactive, PREPL inh inactive, MC4R antagonist inactive, MC4R barr agon inactive, Hep lipid drop inactive, HTR2A ag 17, OPRM1 ag inactive and m5-HT2A ag conf inactive.
For CC(C)/C=C1\CCCCC1N(C)C(=O)NC(C)C (stereo unspecified) the results were NTR1 agonist inactive, PREPL inh inactive, MC4R antagonist inactive, MC4R barr agon inactive, Hep lipid drop inactive, HTR2A ag 28, OPRM1 ag inactive and m5-HT2A ag conf inactive.
Cn1c(NCc2ccccc2O)nc2ccccc21 was read as NTR1 agonist inactive, PREPL inh inactive, MC4R antagonist inactive, MC4R barr agon inactive and HTR2A ag inactive.
`Cn1c(NC(=O)C[n+]2cc(-c3ccc(F)cc3)n3c2CCC3)cc(=O)n(C)c1=O` gave NTR1 agonist inactive, PREPL inh inactive, MC4R antagonist inactive, MC4R barr agon inactive, Hep lipid drop inactive, HTR2A ag 15, OPRM1 ag inactive and m5-HT2A ag conf inactive.
Cc1ccccc1NC(=O)Cc1nc(COC(=O)/C=C/c2ccc(F)cc2)cs1 was read as MC4R antagonist inactive, MC4R barr agon inactive and HTR2A ag inactive.
NC(CCc1ccccc1)c1csc(NC(=O)NCCc2ccccc2)n1 (stereo unspecified) was read as MC4R antagonist inactive, MC4R barr agon inactive and HTR2A ag inactive.

Source: PubChem (several laboratories)
